The values below come from paper PMC4727981 (Archives of biochemistry and biophysics, 2015).

“And” between values parts separate entries of the source, which are not always exact repeats. Equal entries are not always repeated. Where two headings read alike, the source gives them in different places.

Test [1] has as its target T1, human KIAA1363 (Homo sapiens, UniProt Q6PIU2).
T1 sequence (Q6PIU2 1-416 isoform Q6PIU2-2): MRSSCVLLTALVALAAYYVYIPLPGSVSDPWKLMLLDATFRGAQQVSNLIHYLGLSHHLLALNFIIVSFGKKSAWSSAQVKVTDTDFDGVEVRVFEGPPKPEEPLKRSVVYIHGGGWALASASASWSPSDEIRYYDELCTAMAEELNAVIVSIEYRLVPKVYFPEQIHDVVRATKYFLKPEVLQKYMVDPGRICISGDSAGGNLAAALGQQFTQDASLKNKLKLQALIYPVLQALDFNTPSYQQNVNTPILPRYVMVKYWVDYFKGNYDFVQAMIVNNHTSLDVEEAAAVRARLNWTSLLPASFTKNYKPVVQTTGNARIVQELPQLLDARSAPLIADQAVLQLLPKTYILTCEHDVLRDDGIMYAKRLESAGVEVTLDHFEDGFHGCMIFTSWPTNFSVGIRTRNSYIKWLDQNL
In kind it is biochemical. To be noted: data not shown.

The test system of test [2] is KIAA1363 in mouse brain membranes. As to conditions: cited from earlier work.
The test system is the same in test [3]. As to conditions: 1 nM [3H]-CPO, cited from earlier work.
The test system of another test is recombinant PON1^Q192. To be noted: recombinant PON1^Q192 ref 30; cited from earlier work.
The next test concerns recombinant PON1^R192. To be noted: recombinant PON1^R192 ref 30; cited from earlier work.
A further test deals with T2, human CES1 (Homo sapiens, UniProt P23141).
T2 sequence (P23141 18-566 isoform P23141-3 limits assumed): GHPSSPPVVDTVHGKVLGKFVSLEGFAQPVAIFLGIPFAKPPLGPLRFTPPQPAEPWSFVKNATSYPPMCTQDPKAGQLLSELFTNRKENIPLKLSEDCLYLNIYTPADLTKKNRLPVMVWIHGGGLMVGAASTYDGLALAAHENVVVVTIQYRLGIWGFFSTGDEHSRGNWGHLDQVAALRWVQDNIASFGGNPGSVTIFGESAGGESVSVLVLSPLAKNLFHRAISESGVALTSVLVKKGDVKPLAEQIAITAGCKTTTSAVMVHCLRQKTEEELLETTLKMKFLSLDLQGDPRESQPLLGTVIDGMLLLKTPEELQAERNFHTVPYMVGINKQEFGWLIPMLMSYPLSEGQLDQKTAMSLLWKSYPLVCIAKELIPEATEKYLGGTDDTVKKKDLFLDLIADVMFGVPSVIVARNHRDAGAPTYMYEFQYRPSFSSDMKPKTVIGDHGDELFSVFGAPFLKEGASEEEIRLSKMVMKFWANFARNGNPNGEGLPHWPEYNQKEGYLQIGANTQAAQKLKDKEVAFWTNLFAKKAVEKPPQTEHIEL
It is filed as biochemical. To be noted: for kinact/Ki (bimolecular rate constant): linear fit. The method in brief:
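Oxon at various concentrations plus 4-MUBA (250 μM) prewarmed 5 min at 37°C. Lysate (0.1 mg/ml final) then starts the reaction. 4-Methylumbelliferone fluorescence ([…]) is followed 45 min, with the mock-lysate signal subtracted. Curves are fit to a single exponential without reactivation to give kobs per concentration. Ki′ is substrate-corrected (Km 227 μM).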

The next test has as its target recombinant CES1. To be noted: recombinant CES1 ref 7; cited from earlier work.
In test [4] the target is T1, human KIAA1363. The test is described as follows: Reactivation of oxon-inhibited KIAA1363 activity after 100-fold dilution. To be noted: CPO 1 μM 15 min, diluted 100-fold, up to 60 min at 37°C. It is filed as biochemical. The method in brief:
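KIAA1363-transfected COS-7 lysate (1 mg/ml protein, 50 mM Tris-HCl pH 7.4) preincubated 15 min at 37°C with 1 μM oxon in ethanol (2% v/v), or ethanol alone as control. Reactions are diluted 1:100 in the same buffer and incubated 60 min at 37°C. Aliquots are taken every 10 min to assay residual 4-MUBA hydrolysis by fluorescence.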

Test [5] concerns the target T1, human KIAA1363. It is filed as biochemical. As to conditions: for kreact (calculated reactivation rate constant): calculated with Eqn. 7 / kinact ratio.
Where [6] appears, read: means of 2–4 independent experiments.

With `CCCCCCCC/C=C\CCCCCCCC(=O)Oc1ccc2c(C)cc(=O)oc2c1` [4-methylumbelliferyl oleate], the “hydrolysis by KIAA1363” value on human KIAA1363 [1] is listed as “could not detect any activity”.
On to `CCOP(=O)(OCC)Oc1nc(Cl)c(Cl)cc1Cl` [CPO, O,O′-Diethyl 3,5,6-trichloro-2-pyridyl phosphate], for which the “hydrolysis (turnover) of CPO by KIAA1363” value in test [2] (1 nM CPO, 60 min ref 9) was 100%. For the same compound, in test [2] (60 min incubation ref 9), the “hydrolysis of CPO by KIAA1363” value was “hydrolyzed completely”. In test [2] (60 min incubation ref 10), the “hydrolysis of 1 nM [3H]-CPO by brain membranes from wildtype mice” value is listed as “completely hydrolyzed”. Besides, in test [3] (5 min ref 10), the “added CPO covalently bound to KIAA1363” value is 48 mol %, the “added CPO present as diethylphosphoryl (non-aged) adduct” value is reported as 44 mol % and the “added CPO present as monoethylphosphoryl (aged) adduct” value is listed as 4 mol %. In [3] (60 min ref 10), the “CPO completely hydrolyzed to trichloropyridinol and diethylphosphate” value was 75 mol %; the “added CPO as covalent phosphoryl adduct on KIAA1363” value was 25 mol %; the “added CPO present as diethylphosphoryl adduct” value is on record as 13 mol %; the “added CPO present as monoethylphosphoryl adduct” value is listed as 12 mol %. Also, the “catalytic efficiency for hydrolysis of CPO” value in the test with recombinant PON1^Q192 was 90000 M⁻¹ s⁻¹. Also, the “catalytic efficiency for hydrolysis of CPO” value in the test with recombinant PON1^R192 was 150000 M⁻¹ s⁻¹. In addition, the “kinact/Ki (bimolecular rate constant)” value at human CES1 was 6.7(±4.2) × 10^6 s^−1M^−1. Further, the kinact/Ki on human CES1 (representative graph Fig. 6B, assuming Ki ≫ [I]) was 2.5 × 10^6 s^−1M^−1. Besides, the kinact/Ki at recombinant CES1 is ~ 10^7 s^−1M^−1. Moreover, the “kreact determined by dilution approach” value on human KIAA1363 [4] is 0.00038 s⁻¹. Besides, at human KIAA1363 [5], the “corrected kinact/Ki, fold higher than for PO” value was ~ 10 fold; the “kinact/Ki (corrected bimolecular rate constant)” value is reported as 4.4(±0.4) × 10^6 s^−1M^−1; the “ratio kinact/kreact (phosphorylation/dephosphorylation)” value is recorded as 16; the “kreact (calculated reactivation rate constant)” value is 0.0004 s⁻¹ and 0.00043 ± 0.00019 s⁻¹. In addition, on human KIAA1363 [5] (setting [6]), the kinact – broadly, the rate constant of inactivation at saturating inhibitor – is 0.0069 ± 0.0007 s⁻¹. The kinact at human KIAA1363 [5] (representative graph Fig. 6A) worked out at 0.0062 s⁻¹.
On to `CCOP(=O)(OCC)Oc1ccc([N+](=O)[O-])cc1` [PO, O,O′-diethyl p-nitrophenyl phosphate], for which, at human CES1, the “kinact/Ki (bimolecular rate constant)” value was 1.5 × 10^6 s^−1M^−1. At human KIAA1363 [5], the “kinact, fold lower than kinact for CPO” value is on record as 7.5 fold; the “kinact/Ki (corrected bimolecular rate constant)” value is 0.4 × 10^6 s^−1M^−1; the “ratio kinact/kreact (phosphorylation/dephosphorylation)” value is given as 3.4; the “kreact (calculated reactivation rate constant)” value is 0.0003 s⁻¹. The kinact at human KIAA1363 [5] (setting [6]) stood at 0.00092 s⁻¹.
For `CCCCCCCC/C=C\CCCCCCCC(=O)O[C@H]1CC[C@@]2(C)C(=CC[C@H]3[C@@H]4CC[C@H]([C@H](C)CCCC(C)C)[C@@]4(C)CC[C@@H]32)C1` [cholesteryl oleate], the “hydrolysis by KIAA1363” value at human KIAA1363 [1] is given as “could not detect any activity”.
